This is an account of results in ChEMBL document CHEMBL1128693, “Novel cytotoxic 3'-(tert-butyl) 3'-dephenyl analogs of paclitaxel and docetaxel” (J Med Chem, 1995).

Molecules are shown by their SMILES. Converted amounts (≈) assume the structure as drawn.

Data set [1] can be described thus: Water solubility of the compound. In kind it is ADME. The following applies: read-out: S. The gist of the method: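 Aqueous solubility by HPLC on a phenyl column. Mobile phases were 50% methanol/water and acetonitrile. The standard curve came from about 0.5 mg sample in 1 mL methanol with serial dilutions, plotting concentration against HPLC peak area. For samples, about 0.4 mg was placed in 9 mL water and sonicated 15 min in a cold-water bath.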

In data set [2] the test system is B16. Put plainly: The compound was tested for Cytotoxic concentration against B16 melanoma cells relative to paclitaxel. In kind it is functional. The following applies: Mus musculus, B16, read-out: ED50.
The subject of data set [3] is B16. Put plainly: The compound was tested for Cytotoxic concentration against B16 melanoma cells. The following applies: Mus musculus, B16, read-out: ED50. In kind it is functional.
Data set [4] can be described thus: Water solubility relative to Paclitaxel solubility. In kind it is ADME. The following applies: buffer. The gist of the method: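 Solubility in water by HPLC on a phenyl column: mobile phase A, 50% methanol/50% water; mobile phase B, acetonitrile. About 0.4 mg compound placed in 9 mL water in a 10 mL volumetric flask, sonicated 15 min in cold water. Quantified against a methanol standard curve (about 0.5 mg/mL serially diluted) of concentration vs HPLC peak area. Reported in µg/mL and as a ratio to paclitaxel solubility.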

Data set [5] addresses T1, Tubulin (Bos taurus) (UniProt Q6B856+Q862L2+Q862F3). Put plainly: Promotion of tubulin polymerization.
For data set [6], the target named is T1, Tubulin (Bos taurus). Put plainly: ED50 relative to paclitaxel in promoting tubulin polymerization.
Data set [7] can be described thus: Ratio of ED50 in microtubule assembly in presence of paclitaxel to only compound. In kind it is functional. A digest of the protocol:
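Bovine brain tubulin purified by three temperature-dependent assembly-disassembly cycles plus phosphocellulose-biogel P-10 chromatography, cleared at 27000g for 10 min. Varied compound levels incubated with 10 μM tubulin and 0.5 mM GTP in PEM buffer (0.1 M Pipes pH 6.9, 1 mM MgSO₄, 1 mM EGTA), 37 °C, 15 min. Spun at 40000g for 4 min; supernatant protein by Bradford. […] Ratio against paclitaxel ED50.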

`CCCCOC(=O)N[C@H]([C@@H](O)C(=O)O[C@H]1C[C@@]2(O)[C@@H](OC(=O)c3ccccc3)[C@@H]3[C@]4(OC(C)=O)CO[C@@H]4C[C@H](O)[C@@]3(C)C(=O)[C@H](O)C(=C1C)C2(C)C)C(C)(C)C`: the solubility in data set [1] was determined as 27 µg/mL (≈ 34.3 µM). Further, the EC50 in data set [2] is 31.3 nM; in data set [3], 64 nM. The Ratio in data set [4] is recorded as 90. Also, the figures for the ED50 in data set [5] and in data set [6] were 800 nM and 930 nM, respectively.
Consider `CC(=O)O[C@@]12CO[C@@H]1C[C@H](O)[C@@]1(C)C(=O)[C@H](O)C3=C(C)[C@@H](OC(=O)[C@H](O)[C@@H](NC(=O)OCC(C)C)C(C)(C)C)C[C@@](O)([C@@H](OC(=O)c4ccccc4)[C@H]21)C3(C)C`, for which, in data set [1], the solubility worked out at 28 µg/mL (≈ 35.5 µM). Moreover, the Ratio in data set [4] came out at 93. Besides, the ED50 in data set [5] amounted to 500 nM; in data set [6], 930 nM.
On the same counts, the results for `CC(=O)O[C@@]12CO[C@@H]1C[C@H](O)[C@@]1(C)C(=O)[C@H](O)C3=C(C)[C@@H](OC(=O)[C@H](O)[C@@H](NC(=O)c4ccccc4)C(C)(C)C)C[C@@](O)([C@@H](OC(=O)c4ccccc4)[C@H]21)C3(C)C` are 2.8 µg/mL (≈ 3.54 µM), 9.3, 1700 nM and 930 nM.
For `CC(=O)O[C@@]12CO[C@@H]1C[C@H](O)[C@@]1(C)C(=O)[C@H](O)C3=C(C)[C@@H](OC(=O)[C@H](O)[C@@H](/N=C(/S)NC(C)(C)C)C(C)(C)C)C[C@@](O)([C@@H](OC(=O)c4ccccc4)[C@H]21)C3(C)C`, the EC50 was 24.4 nM in data set [2] and over 1000 nM in data set [3]. Also, the Ratio in data set [7] was found to be 3.6. For the same molecule, the ED50 came to 3200 nM in data set [5] and 900 nM in data set [6].
Take `CC(=O)O[C@@]12CO[C@@H]1C[C@H](O)[C@@]1(C)C(=O)[C@H](O)C3=C(C)[C@@H](OC(=O)[C@H](O)[C@@H](NC(=O)OC(C)(C)C)C(C)(C)C)C[C@@](O)([C@@H](OC(=O)c4ccccc4)[C@H]21)C3(C)C`: the solubility in data set [1] was determined as 28 µg/mL (≈ 35.5 µM). For the same molecule, the values for the EC50 in data set [2] and in data set [3] were 31.3 nM and 12.5 nM, respectively. For the same molecule, the Ratio in data set [4] came to 93. Besides, the ED50 came to 350 nM in data set [5] and 930 nM in data set [6].
Consider `CC(=O)O[C@@]12CO[C@@H]1C[C@H](O)[C@@]1(C)C(=O)[C@H](O)C3=C(C)[C@@H](OC(=O)[C@H](O)[C@@H](NC(=O)NC(C)(C)C)C(C)(C)C)C[C@@](O)([C@@H](OC(=O)c4ccccc4)[C@H]21)C3(C)C`, for which, in data set [1], the solubility was 29 µg/mL (≈ 36.9 µM). The EC50 in data set [2] was found to be 29 nM; in data set [3], 26 nM. For the same molecule, in data set [4], the Ratio came to 97. Moreover, the ED50 in data set [5] was found to be 630 nM; in data set [6] it was 1050 nM.
As to `CC(=O)O[C@@]12CO[C@@H]1C[C@H](O)[C@@]1(C)C(=O)[C@H](O)C3=C(C)[C@@H](OC(=O)[C@H](O)[C@@H](NC(=O)CC(C)(C)C)C(C)(C)C)C[C@@](O)([C@@H](OC(=O)c4ccccc4)[C@H]21)C3(C)C`, in data set [1], the solubility was 26 µg/mL (≈ 33.1 µM). Moreover, the EC50 in data set [2] came to 29 nM; in data set [3] it was 104 nM. Further, in data set [4], the Ratio is 87. Also, the figures for the ED50 in data set [5] and in data set [6] were 500 nM and 1050 nM, respectively.
Regarding `CC(=O)O[C@H]1C(=O)[C@@]2(C)[C@H]([C@H](OC(=O)c3ccccc3)[C@]3(O)C[C@H](OC(=O)[C@H](O)[C@@H](NC(=O)c4ccccc4)c4ccccc4)C(C)=C1C3(C)C)[C@]1(OC(C)=O)CO[C@@H]1C[C@@H]2O` [PACLITAXEL], the solubility in data set [1] is 0.3 µg/mL (≈ 0.351 µM). Further, the Ratio in data set [4] worked out at 1.
In the case of `CCC(C)(C)OC(=O)N[C@H]([C@@H](O)C(=O)O[C@H]1C[C@@]2(O)[C@@H](OC(=O)c3ccccc3)[C@@H]3[C@]4(OC(C)=O)CO[C@@H]4C[C@H](O)[C@@]3(C)C(=O)[C@H](O)C(=C1C)C2(C)C)C(C)(C)C`, the solubility in data set [1] was 26 µg/mL (≈ 32.4 µM). Further, the EC50 in data set [2] was found to be 31.3 nM; in data set [3], 18 nM. The Ratio in data set [4] is 87. The ED50 in data set [5] was found to be 420 nM; in data set [6] it was 930 nM.
Take `CC(=O)O[C@@]12CO[C@@H]1C[C@H](O)[C@@]1(C)C(=O)[C@H](O)C3=C(C)[C@@H](OC(=O)[C@H](O)[C@@H](NC(=O)Nc4ccccc4)C(C)(C)C)C[C@@](O)([C@@H](OC(=O)c4ccccc4)[C@H]21)C3(C)C`: the solubility in data set [1] turned out to be 1.4 µg/mL (≈ 1.74 µM). For the same molecule, the EC50 in data set [2] was found to be 26.8 nM; in data set [3], 18.8 nM. Also, in data set [4], the Ratio is 4.7. Moreover, the ED50 in data set [5] is 330 nM; in data set [6] it was 1040 nM.
As to `CC(=O)O[C@@]12CO[C@@H]1C[C@H](O)[C@@]1(C)C(=O)[C@H](O)C3=C(C)[C@@H](OC(=O)[C@H](O)[C@@H](NC(=O)OC(C)(C)C)c4ccccc4)C[C@@](O)([C@@H](OC(=O)c4ccccc4)[C@H]21)C3(C)C.O.O.O` [DOCETAXEL], the solubility in data set [1] came out at 5 µg/mL. The EC50 was 27 nM in data set [2] and 11 nM in data set [3]. The results for the Ratio in data set [4] and in data set [7] were 17 and 0.45, respectively. The ED50 was 510 nM in data set [5] and 1140 nM in data set [6].
In the case of `CC(=O)O[C@@]12CO[C@@H]1C[C@H](O)[C@@]1(C)C(=O)[C@H](O)C3=C(C)[C@@H](OC(=O)[C@H](O)[C@@H](NC(=O)Oc4ccccc4)C(C)(C)C)C[C@@](O)([C@@H](OC(=O)c4ccccc4)[C@H]21)C3(C)C`, the results for the EC50 in data set [2] and in data set [3] were 31.3 nM and over 1000 nM, respectively. In addition, the Ratio in data set [7] is 1.4. Further, the ED50 worked out at 1300 nM in data set [5] and 930 nM in data set [6].
Taken in the same sequence, the figures for `CCCCCCOC(=O)N[C@H]([C@@H](O)C(=O)O[C@H]1C[C@@]2(O)[C@@H](OC(=O)c3ccccc3)[C@@H]3[C@]4(OC(C)=O)CO[C@@H]4C[C@H](O)[C@@]3(C)C(=O)[C@H](O)C(=C1C)C2(C)C)C(C)(C)C` were 31.3 nM, 370 nM, 2.3, 2100 nM and 930 nM.
On the same counts, the results for `CC(=O)O[C@@]12CO[C@@H]1C[C@H](O)[C@@]1(C)C(=O)[C@H](O)C3=C(C)[C@@H](OC(=O)[C@H](O)[C@@H](NC(=O)C(C)(C)C)C(C)(C)C)C[C@@](O)([C@@H](OC(=O)c4ccccc4)[C@H]21)C3(C)C` are 29 nM, 930 nM, 1.3, 1350 nM and 1050 nM.
